Most compounds without a hit are left out; they make up all but 1.7% or so of the library.
DNMT1 inh = blocks human DNA methyltransferase DNMT1. P26358. DNMT1 molecular beacon, Hinp1I cleavage, fluorescence. inhibition (reported as % activation of signal), % at 10 µM. actives 0.83% (n = 360,000). AID 588458; in the data active means inhibition above about 50%
Scp-1 inhibitor = inhibitors of human Scp-1 phosphatase; AID 493091; Recombinant Scp1, phosphopeptide, malachite green phosphate absorbance; actives 0.88% (n = 340,000); inhibition, % at 20 µM;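 active means inhibition above about 50% at 20 µM, limit read from the data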;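 further: plate controls were DMSO wells with enzyme for no effect and wells lacking enzyme for full effect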
Target sequence (Q9GZU7 76-261 limits assumed): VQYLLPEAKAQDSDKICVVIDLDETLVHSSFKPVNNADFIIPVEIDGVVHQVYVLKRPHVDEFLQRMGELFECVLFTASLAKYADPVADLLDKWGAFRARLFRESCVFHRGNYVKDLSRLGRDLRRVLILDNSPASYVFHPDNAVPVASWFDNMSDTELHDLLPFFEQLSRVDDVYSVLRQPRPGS
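Times: enzyme reaction 45 min at room temperature, colour 5 min, stabilisation 30 min. Material: SCP-1 catalytic fragment, aa 76-261. Medium: Acidic Tris acetate buffer with magnesium and detergent. Signal: colorimetric free-phosphate detection, absorbance 630 nm. Read-out basis: % inhibition of SCP-1 phosphate liberation. Reagent: Phosphorylated 17-residue peptide substrate.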
STEP inh = blocks human striatal-enriched tyrosine phosphatase | P54829 | recombinant STEP, OMFP fluorogenic substrate, fluorescence | inhibition, % at 20 µM | actives 0.25% (n = 360,000) | AID 588621;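 active means inhibition at 20 µM, scaled per plate between control wells, above about 37%, limit read from the data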;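 further: 0% = DMSO with enzyme and substrate and 100% = substrate only without enzyme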
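Assay system: isolated STEP enzyme / Timing: 20 min at room temperature, dark / Doses: 20 µM, 1% DMSO / Technique: fluorescence intensity, excitation 480 nm, emission 540 nm / Reagent: fluorogenic phosphatase substrate OMFP at 25 µM final / Measure: percent inhibition scaled to no-enzyme and uninhibited-enzyme controls, plate-pattern corrected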
SUMO1 PPI mod = modulators of human SUMO1-mediated protein-protein interactions | AID 602429 | inhibition, % at 20 µM | actives 0.33% (n = 360,000) | SUMO1 binding to a labelled peptide, TR-FRET, 1 h | P63165; in the data active means inhibition above about 37%
Target sequence (P63165 whole entry, looked up): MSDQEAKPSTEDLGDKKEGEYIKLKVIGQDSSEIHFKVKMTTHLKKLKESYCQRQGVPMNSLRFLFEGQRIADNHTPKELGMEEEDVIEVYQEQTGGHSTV
LMPTP inh = LMPTP (human) inhibition; recombinant LMPTP-A, OMFP fluorogenic substrate, fluorescence intensity; inhibition, % at 20 µM; actives 0.22% (n = 360,000);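 active means compounds that cut the enzyme signal by at least half of the control window in the single-dose screen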;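 further: plate controls were DMSO wells with enzyme plus substrate for no effect and substrate without enzyme for full effect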
Target sequence (P24666 whole entry, looked up): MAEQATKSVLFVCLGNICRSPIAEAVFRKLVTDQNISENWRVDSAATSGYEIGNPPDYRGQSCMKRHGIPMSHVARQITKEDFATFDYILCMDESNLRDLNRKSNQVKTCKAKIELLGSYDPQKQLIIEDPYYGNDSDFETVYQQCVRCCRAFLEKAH
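Test system: LMPTP-A phosphatase enzyme. Amount: LMPTP-A at 0.625 nM final in the reaction. Reagent: OMFP substrate, 400 µM final. Times: 50 min at room temperature. Signal: endpoint fluorescence intensity from OMFP dephosphorylation. Read-out basis: % inhibition. Benchmarks: no-enzyme and uninhibited controls.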
Scp1 confirm = confirmation of human Scp-1 phosphatase inhibitors | inhibition, % at 20 µM | actives 61% (n = 2,500) | shares compounds with Scp-1 inhibitor | recombinant SCP-1 catalytic domain, phosphate release, malachite green absorbance;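 further: plate controls were DMSO with enzyme for no effect and buffer wells lacking enzyme for full effect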
MG interference = interferes with malachite green readout, flagging false Scp-1 hits | 2,500 tested, under 10 active | AID 540313 | Colorimetric interference counterscreen, malachite green absorbance 630 nm | apparent inhibition (interference), % at 20 µM | shares compounds with Scp-1 inhibitor;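 further: compounds added after enzyme reaction finished so only phosphate colour detection is probed; plate controls were DMSO wells with completed Scp-1 reaction for no effect and substrate wells lacking enzyme for full effect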
Scp1 DSF = validation of human Scp-1 inhibitors by thermal shift binding | shares compounds with Scp-1 inhibitor | actives 25% (n = 1,500) | thermal shift relative to vanadate control, % at 40 µM | Recombinant SCP1, Sypro Orange thermal shift Tm;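 active means substances whose mean melting-temperature shift, as a percentage of the reference inhibitor's shift, reaches about 5.3%, limit read from the data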;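 further: 0% = Tm of DMSO wells and 100% = Tm with sodium orthovanadate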
DNMT1 inh conf = DNMT1 inhibition confirmation, single concentration; actives 8% (n = 2,300); inhibition, % at 10 µM; shares compounds with DNMT1 inh; DNMT1 molecular beacon HinP1I cleavage, fluorescence; AID 602385;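 active means average inhibition of at least 30% in the single-concentration confirmation test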
DNMT1 interf = shows spectral interference in the DNMT1 beacon assay | shares compounds with DNMT1 inh | DNMT1 molecular beacon spectral interference counterscreen, fluorescence 485/520 | activation (fluorescence interference), % at 10 µM | actives 1% (n = 2,300) | AID 602387;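 active means activation of at least 30% at 10 µM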;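 further: DNMT1 catalytic domain with a HinP1I cleavage step and a FAM/dabcyl DNA beacon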
Numbers without * were called inactive; . = no result shown.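 How the source made its calls, unless noted: active means inhibition of at least 30% at 20 µM; inactive means the rest.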

SMILES	DNMT1 inh	Scp-1 inhibitor	STEP inh	SUMO1 PPI mod	LMPTP inh	Scp1 confirm	MG interference	Scp1 DSF	DNMT1 inh conf	DNMT1 interf
O=C(N/N=C/c1ccc2nccnc2c1)c1ccc(Br)cc1	1	36	-1	-22	0	.	.	.	.	.
O=C(CCS(=O)(=O)c1ccc(Br)cc1)NCc1ccco1	57*	75*	35	26	2	67*	-15	-4	5	6
CCCCCCCCC(=O)N1CCN(c2cc3c(cc2F)c(=O)c(C(=O)O)cn3CC)CC1	-4	-10	2	1	15	.	.	.	.	.
O=[N+]([O-])c1ccc(N/N=C/c2cccc(O)c2O)c(S(=O)(=O)N2CCOCC2)c1	-6	-5	-3	-14	6	.	.	.	.	.
CC(=O)Nc1ccc(S(=O)(=O)NCCN2CCNC2=O)cc1Cl	3	-2	1	8	0	-16	-13	.	.	.
O=C(O)c1ccc(N2C(=O)c3cccc4c(C(=O)O)ccc(c34)C2=O)cc1	91*	72*	26	4	15	45*	-21	12*	15	-3
Cc1cc(-c2nnc(SCC(=O)Nc3c(C)cccc3C)n2N)n[nH]1	4	-11	2	1	-2	.	.	.	.	.
O=C(O)c1cccc(-n2cccc2/C=C2/NC(=O)N(Cc3ccccc3F)C2=O)c1	81*	52*	7	-8	6	75*	1	0	1	1
O=C(CN1C(=O)NC2(CCCC2)C1=O)OCc1cc(=O)n2cc(Br)ccc2n1	58*	55*	-1	-24	14	33*	-9	-10	6	-1
O=C(/C=C/c1ccco1)N(c1ccccn1)c1ccccn1	97*	65*	26	19	15	69*	-6	6.3*	6	-3
O=c1c2c(nc3cc(-c4ccccc4Cl)[nH]n13)CCS2	77*	64*	5	12	33	12	-9	.	1	2
COc1ccccc1N(CC(=O)NCc1ccco1)S(=O)(=O)c1ccc(C)cc1	93*	87*	61*	22	9	73*	-5	4	5	0
CCCCN(C(=O)Cn1ncc(Cl)c(Cl)c1=O)c1c(N)n(CC(C)C)c(=O)[nH]c1=O	61*	82*	2	1	26	76*	-4	6.2*	20	4
O=C(Nc1cc2c(oc1=O)CCCC2=O)c1cccc(Cl)c1	-3	-2	-7	-18	-1	.	.	.	.	.
O=Cc1ccc2oc3nc4n(c(=O)c3c(=O)c2c1)CCCS4	94*	80*	5	25	45	67*	-11	-4	-4	-1
CCc1ccccc1NC(=O)COc1ccc2oc(-c3ccc(OC)cc3)cc(=O)c2c1	68*	74*	5	9	7	59*	-12	-13	5	5
CC(NC(=O)Nc1ccccc1Cl)c1ccc2c(c1)OCO2 (stereo unspecified)	1	-2	2	3	0	.	.	.	.	.
COc1ccc(NC(=O)COC(=O)Cn2cnc3ccccc3c2=O)c(OC)c1	-2	-12	0	2	-1	.	.	.	.	.
CSc1ccc(NC(=O)CSc2nc3[nH]c(=O)cc(O)c3s2)cc1	52*	71*	10	12	48	40*	-21	14*	2	-2
Cc1ccccc1NC(=O)CN1C(=O)S/C(=C\c2cccn2-c2cccc(C(=O)O)c2)C1=O	66*	84*	23	2	5	74*	-11	17*	9	2
Cc1ccc(C(=O)Oc2ccc(C(=O)COC(=O)C3CC(=O)N(Cc4ccco4)C3)cc2)cc1 (stereo unspecified)	66*	60*	4	6	2	48*	-18	3	12	2
O=C(N/N=C/c1ccco1)c1cccc(NC(=O)c2ccccc2Cl)c1	0	-5	1	-23	0	.	.	.	.	.
CCCCNC(=O)C1(C)CCCCN1C(=O)c1cc(C#N)cs1 (stereo unspecified)	5	.	-3	1	-1	.	.	.	.	.
Oc1c(Br)cc(Br)cc1CNc1nccs1	-1	-7	-2	19	2	.	.	.	.	.
COC(=O)[C@]12CCCCC=C1N(Cc1ccccc1)C(=O)[C@H](CC(=O)NCc1ccc(OC)c(OC)c1)C2	.	.	.	0	-1	.	.	.	.	.
SMILES	DNMT1 inh	Scp-1 inhibitor	STEP inh	SUMO1 PPI mod	LMPTP inh	Scp1 confirm	MG interference	Scp1 DSF	DNMT1 inh conf	DNMT1 interf
Cc1ccc(S(=O)(=O)N(CC(=O)O)Cc2ccco2)cc1	76*	93*	5	6	9	61*	-20	0	7	-1
C=C(C)C(=O)Nc1cccc(C2=NOC3(C2)C[C@@H](C(N)=O)N(C(=O)c2cc([N+](=O)[O-])cc([N+](=O)[O-])c2)C3)c1 (stereo partly specified)	87*	61*	4	46*	-2	49*	-16	-1	11	-1
Cn1c(SCc2ccccc2)nnc1-c1ccc(O)cc1	0	-4	-1	2	-2	.	.	.	.	.
c1ccc2c(N3CCCCC3)nc(N3CCCCC3)nc2c1	3	0	2	-4	1	.	.	.	.	.
COc1ccccc1NCCC(=O)OCC(=O)NCc1ccco1	51*	75*	4	5	22	64*	-9	-1	17	-2
CCCCNC(=O)c1nc(C2CCN(S(=O)(=O)c3ccccc3)CC2)oc1-c1cccc(C(F)(F)F)c1	-1	.	3	4	4	.	.	.	.	.
O=C(/C=C/c1ccco1)NCC1OCCc2ccccc21 (stereo unspecified)	56*	91*	5	3	5	62*	-13	1	10	1
NC(=O)c1ccc(NC(=O)COC(=O)c2cc3c(s2)CCC3)cc1	80*	85*	35	11	24	62*	-16	-12	0	1
CC(O)(c1cccnc1)c1nc(-c2ccc(S(C)(=O)=O)cc2)cs1 (stereo unspecified)	0	.	-3	-5	0	.	.	.	.	.
COc1cccc(NC(=O)CN2C(=O)COc3ccc(S(=O)(=O)N4CCCCCC4)cc32)c1	-3	14	-1	-2	2	.	.	.	.	.
COc1cccc(=O)c2c(C)n(-c3ccc(C(=O)O)cc3)c(C)c12	63*	60*	18	24	3	29	-16	.	3	-3
